Source: ChEMBL document CHEMBL1125458, “3-O-alkylascorbic acids as free radical quenchers. 3. Protective effect on coronary occlusion-reperfusion induced arrhythmias in anesthetized rats” (1992)

Legend:
[1] = species on record: Rattus norvegicus; assay: Inhibitory effect on production of active oxygen species by rat peritoneal exudate macrophages; assay type: functional; parameters: concentration or dose not given beside the values
Method in brief: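 Peritoneal exudate macrophages harvested 3 days after ip liquid paraffin (male Wistar rats), >90% viable. Assay: 125 mM sodium phosphate pH 6.5, 0.08 mM EDTA, 1.2 U LDH, 0.32 mM NADH, (2–3) × 10^6 cells, compound in DMF, 1 × 10^-4 M. Started with NADH.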

[2] = species on record: Rattus norvegicus; assay: Inhibition of lipid peroxidation in rat liver microsomes.; assay type: functional; parameters: concentration or dose not given beside the values; conditions: dose or concentration not given here
Method in brief: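 Wistar rat liver microsomes (2.0 mg protein) in 83.5 mM KCl, 37.2 mM Tris-HCl pH 7.4 with 1 mM ADP, 10 µM FeCl3, 0.02 mM NADPH; compound added in DMF, tested at 10^-5 M. 37 °C, 20 min. Malondialdehyde measured by thiobarbituric acid method, A532; % inhibition, mean ± SD, n = 3–6.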

[3] = test system: Rattus norvegicus; assay: Effect (1 mg/kg, iv) on coronary reperfusion-induced arrhythmias was assessed in anesthetized rats.(Intervals of ventricular tachycardia (VT)+ventricular fibrillation (VF) within 600 s; assay type: functional, Cardiac ventricle
[4] = test system: Rattus norvegicus; assay: Effect (30 mg/kg, iv) on coronary reperfusion-induced arrhythmias was assessed in anesthetized rats.(Intervals of ventricular tachycardia (VT)+ventricular fibrillation (VF) within 600 s.; assay type: functional, Cardiac ventricle
[5] = test system: Rattus norvegicus; assay: Effect (10 mg/kg, iv) on coronary reperfusion-induced arrhythmias was assessed in anesthetized rats.(Intervals of ventricular tachycardia (VT)+ventricular fibrillation (VF) within 600 s.; assay type: functional, Cardiac ventricle
[6] = species on record: Cavia porcellus; assay: Inhibitory activity on atrial contractility in isolated Guinea pig right atrea at 0.03 mg/mL concentration; assay type: functional, Cardiac atrium
Method in brief: (§1)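 Right atria from male Hartley guinea pigs (450–550 g), loaded at 0.5 g, in Tyrode's solution at 37 °C gassed with 95% O2/5% CO2. Equilibrated at least 30 min until rate stable within 5 beats/min; spontaneous rate and contractile force recorded on polygraph after compound addition.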

[7] = species on record: Cavia porcellus; assay: Inhibitory activity on atrial rate in isolated Guinea pig right atrea at 0.1 mg/mL concentration; assay type: functional, Cardiac atrium; method in brief: as §1
[8] = test system: Rattus norvegicus; assay: Antiarrhythmic activity against anesthetized rats after peroral administration; assay type: functional, Heart
Method in brief: (§2)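 Male Wistar rats (350–450 g) dosed orally 1 h before occlusion, then anesthetized with pentobarbital (60 mg/kg ip) and ventilated. LAD ligated 5 min, reperfused 10 min; VT plus VF durations summed within 600 s. Mean ± SE, n = 5–10; line 2 value is the minimum effective dose.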

[9] = species on record: Cavia porcellus; assay: Inhibitory activity on atrial contractility in isolated Guinea pig right atrea at 0.1 mg/mL concentration; assay type: functional, Cardiac atrium; method in brief: as §1
[10] = test system: Rattus norvegicus; assay: Effect (100 mg/kg, po) on coronary reperfusion-induced arrhythmias was assessed in anesthetized rats.(Intervals of ventricular tachycardia (VT)+ventricular fibrillation (VF) within 600 s; assay type: functional, Cardiac ventricle; method in brief: as §2
[11] = species on record: Cavia porcellus; assay: Inhibitory activity on atrial rate in isolated Guinea pig right atrea at 0.03 mg/mL concentration; assay type: functional, Cardiac atrium; method in brief: as §1
[12] = test system: Rattus norvegicus; assay: Change in arterial blood pressure was measured at 0.1 mg/kg dose(iv) in anesthetized rats; assay type: functional, Artery
Method in brief: (§3)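 Male Wistar rats, pentobarbital 60 mg/kg ip, supine. Compound suspended in saline with 1% olive oil and 1% Tween 80, injected via femoral vein. Femoral arterial pressure monitored 10 min after injection; change in mmHg, mean ± SE, n = 3–4.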

[13] = test system: Rattus norvegicus; assay: inhibitory activity was tested against anesthetized rats at 10 mg/kg; assay type: functional
[14] = test system: Rattus norvegicus; assay: Antiarrhythmic activity against anesthetized rats after intravenous administration; assay type: functional, Heart
[15] = test system: Rattus norvegicus; assay: Change in arterial blood pressure was measured at 0.3 mg/kg dose(iv) in anesthetized rats; assay type: functional, Artery; method in brief: as §3
[16] = test system: Rattus norvegicus; assay: Change in heart rate was measured at 0.3 mg/kg dose(iv) in anesthetized rats; assay type: functional
Method in brief: (§4)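 Anesthetized male Wistar rats (pentobarbital 60 mg/kg ip); compound in saline/1% olive oil/1% Tween 80 given by femoral vein. Lead II ECG recorded and heart rate read by beat-to-beat tachograph for 10 min after dosing; change in beats/min, mean ± SE, n = 3–4.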

[17] = test system: Rattus norvegicus; assay: inhibitory activity was tested against anesthetized rats at 100 mg/kg; assay type: functional
[18] = species on record: Cavia porcellus; assay: Inhibitory activity on atrial contractility in isolated Guinea pig right atrea at 0.3 mg/mL concentration; assay type: functional, Cardiac atrium; method in brief: as §1
[19] = species on record: Rattus norvegicus; assay: Minimum effective dose of the compound; assay type: functional; conditions: read-out: MED
[20] = species on record: Cavia porcellus; assay: Inhibitory activity on atrial rate in isolated Guinea pig right atrea at 0.3 mg/mL concentration; assay type: functional, Cardiac atrium; method in brief: as §1
[21] = test system: Rattus norvegicus; assay: Effect (10 mg/kg, po) on coronary reperfusion-induced arrhythmias was assessed in anesthetized rats.(Intervals of ventricular tachycardia (VT)+ventricular fibrillation (VF) within 600 s.; assay type: functional, Cardiac ventricle; method in brief: as §2
[22] = test system: Rattus norvegicus; assay: Change in heart rate was measured at 0.1 mg/kg dose(iv) in anesthetized rats; assay type: functional; method in brief: as §4
[23] = test system: Rattus norvegicus; assay: Effect (0.1 mg/kg, iv) on coronary reperfusion-induced arrhythmias was assessed in anesthetized rats.(Intervals of ventricular tachycardia (VT)+ventricular fibrillation (VF) within 600 s; assay type: functional, Cardiac ventricle
[24] = test system: Rattus norvegicus; assay: Effect (10 mg/kg, iv) on coronary reperfusion-induced arrhythmias was assessed in anesthetized rats.(Intervals of ventricular tachycardia (VT)+ventricular fibrillation (VF) within 600 s; assay type: functional, Cardiac ventricle
[25] = test system: Rattus norvegicus; assay: Effect (30 mg/kg, po) on coronary reperfusion-induced arrhythmias was assessed in anesthetized rats.(Intervals of ventricular tachycardia (VT)+ventricular fibrillation (VF) within 600 s.; assay type: functional, Cardiac ventricle; method in brief: as §2
[26] = test system: Rattus norvegicus; assay: Change in arterial blood pressure was measured at 10 mg/kg dose(iv) in anesthetized rats; assay type: functional, Artery; method in brief: as §3
[27] = test system: Rattus norvegicus; assay: Change in heart rate was measured at 30 mg/kg dose(iv) in anesthetized rats; assay type: functional; method in brief: as §4
[28] = species on record: Cavia porcellus; assay: Inhibitory activity against atrial rate in isolated Guinea pig right atrea at 0.3 mg/mL concentration; assay type: functional, Cardiac atrium; method in brief: as §1
[29] = test system: Rattus norvegicus; assay: Change in arterial blood pressure was measured at 30 mg/kg dose(iv) in anesthetized rats; assay type: functional, Artery; method in brief: as §3
[30] = species on record: Cavia porcellus; assay: Inhibitory activity against atrial rate in isolated Guinea pig right atrea at 0.03 mg/mL concentration; assay type: functional, Cardiac atrium; method in brief: as §1
[31] = species on record: Cavia porcellus; assay: Inhibitory activity against atrial contractility in isolated Guinea pig right atrea at 0.1 mg/mL concentration; assay type: functional, Cardiac atrium; method in brief: as §1
[32] = species on record: Cavia porcellus; assay: Inhibitory activity against atrial rate in isolated Guinea pig right atrea at 0.1 mg/mL concentration; assay type: functional, Cardiac atrium; method in brief: as §1
[33] = species on record: Cavia porcellus; assay: Inhibitory activity against atrial contractility in isolated Guinea pig right atrea at 0.03 mg/mL concentration; assay type: functional, Cardiac atrium; method in brief: as §1
[34] = test system: Rattus norvegicus; assay: Effect (100 mg/kg, po) on coronary reperfusion-induced arrhythmias was assessed in anesthetized rats.(Intervals of ventricular tachycardia (VT)+ventricular fibrillation (VF) within 600 s.; assay type: functional, Cardiac ventricle; method in brief: as §2
[35] = test system: Rattus norvegicus; assay: Change in heart rate was measured at 10 mg/kg dose(iv) in anesthetized rats; assay type: functional; method in brief: as §4
[36] = species on record: Cavia porcellus; assay: Inhibitory activity against atrial contractility in isolated Guinea pig right atrea at 0.3 mg/mL concentration; assay type: functional, Cardiac atrium; method in brief: as §1

## CCCCCCCCCCC(=O)COC1=C(O)C(=O)OC1C(O)CO (centres undefined)
[1]
  Inhibition: 11.1%
[2]
  inhibition: 88%
[3]
  Arrhythmias times: 205

## CCCCCCCCCCCCCCC(=O)COC1=C(O)C(=O)OC1C(O)CO (centres undefined)
[4]
  Arrhythmias times: 445
[1]
  Inhibition: 36.8%
[2]
  inhibition: 65%

## CCCCCCCCCCCCCCCCC(=O)COC1=C(O)C(=O)OC1C(O)CO (centres undefined)
[5]
  Arrhythmias times: 521
[2]
  inhibition: 43%

## CCCCCCCCCCCCCCCCCCOC1=C(O)[C@@H](C(O)CO)OC1=O (some centres undefined)
[6]
  Inhibition: -10.7%
[7]
  Inhibition: -6%
[8]
  Efficacy: 10 mg/kg
[9]
  Inhibition: -16.7%
[10]
  Arrhythmias times: 39.4
[11]
  Inhibition: -1.8%
[12]
  Delta blood pressure: -10 mmHg
[13]
  inhibition in vivo at 10 mg/kg: 20%
[14]
  Efficacy: >0.1 mg/kg
[15]
  Delta blood pressure: -35.3 mmHg
[16]
  Delta heart rate: -55 beats min-1
[1]
  Inhibition: 87%
[17]
  inhibition in vivo at 100 mg/kg: 92%
[2]
  inhibition: 88%
[18]
  Inhibition: -39.9%
[19]
  minimal effective dose: 100 mg/kg
[20]
  Inhibition: -13.6%
[21]
  Arrhythmias times: 413.2
[22]
  Delta heart rate: -10 beats min-1
[23]
  Arrhythmias times: 238

## CCCCCCCCCCCCOC1=C(O)C(=O)OC1C(O)CO (centres undefined)
[24]
  Arrhythmias times: 49
[1]
  Inhibition: 38.7%
[2]
  inhibition: 91%

## CCCCCCCCCCCCC(=O)COC1=C(O)C(=O)OC1C(O)CO (centres undefined)
[25]
  Arrhythmias times: 313.3
[26]
  Delta blood pressure: -5 mmHg
[27]
  Delta heart rate: -35 beats min-1
[8]
  Efficacy: >30 mg/kg
[28]
  Inhibition: 13%
[29]
  Delta blood pressure: -17.7 mmHg
[30]
  Inhibition: 12.9%
[31]
  Inhibition: 30.2%
[14]
  Efficacy: >1 mg/kg
[32]
  Inhibition: 14.6%
[33]
  Inhibition: 25%
[34]
  Arrhythmias times: 85.4
[1]
  Inhibition: 6.3%
[35]
  Delta heart rate: -8.3 beats min-1
[2]
  inhibition: 85%
[36]
  Inhibition: 41.3%
[21]
  Arrhythmias times: 378.2
[3]
  Arrhythmias times: 185

## CCCCCCCCCCCCCCOC1=C(O)C(=O)OC1C(O)CO (centres undefined)
[5]
  Arrhythmias times: 352
[1]
  Inhibition: 40.7%
[2]
  inhibition: 78%

## CCCCCCCCCCCC1OCC(C2OC(=O)C(O)=C2OCC(C)=O)O1 (centres undefined)
[5]
  Arrhythmias times: 478
[2]
  inhibition: 44%

## O=C1OC(C(O)CO)C(OCC(=O)c2ccccc2)=C1O (centres undefined)
[4]
  Arrhythmias times: 429
[2]
  inhibition: 1%

## CCCCCCCCC(=O)COC1=C(O)C(=O)OC1C(O)CO (centres undefined)
[5]
  Arrhythmias times: 433
[1]
  Inhibition: 4.9%
[2]
  inhibition: 64%
